Screening data (PubChem BioAssay)
A selection: hits, their analogues and other compounds. The true share with any hit is near 3.3%.
PRMT1 inh – PRMT1 methyltransferase inhibitors, primary screen, biochemical, fluorescence polarization; Protein arginine N-methyltransferase 1 (Homo sapiens), Q99873; actives 1.3% (n = 370,000); recombinant PRMT1, activity-based probe fluorescence polarization; inhibition, % at 2.79 µM;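 active = inhibition above about 21% made by adding two undisclosed values, limit read from the data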
MBD2 inh – inhibitors of MBD2 binding to methylated DNA, primary screen, biochemical, TR-FRET, DNA-binding domain, human. Methyl-CpG-binding domain protein 2 (Homo sapiens), Q9UBB5. MBD2 binding to methylated oligonucleotide. inhibition, % at 4.4 µM. actives 0.31% (n = 370,000); in the data active = inhibition above about 13%
UHRF1 MBD2 ctr – UHRF1 methylated DNA binding inhibitors, primary screen, counter-screen for MBD2 inhibitor project, biochemical, TR-FRET, human UHRF1, single concentration | actives 0.75% (n = 370,000) | inhibition, % at 4.4 µM | E3 ubiquitin-protein ligase UHRF1 (Homo sapiens), Q96T88 | UHRF1 binding to methylated oligo; in the data active = inhibition above about 21%;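 also: UHRF1 SRA domain binding a hemimethylated CpG hairpin DNA probe; 0% = median of test compound wells and 100% = reference inhibitor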
TDP2 absorb – human TDP2 enzyme inhibitors, primary screen, biochemical, epi absorbance, recombinant enzyme; T5PNP hydrolysis, p-nitrophenol absorbance 415 nm; inhibition, % at 12.8 µM; actives 0.34% (n = 370,000);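 active = inhibition above the mean of all tested compounds plus 3 SD, set per campaign, cut at about 25% in these data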;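 also: 0% = DMSO with enzyme and 100% = buffer with substrate but no TDP2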
Target sequence (O95551 whole entry, looked up): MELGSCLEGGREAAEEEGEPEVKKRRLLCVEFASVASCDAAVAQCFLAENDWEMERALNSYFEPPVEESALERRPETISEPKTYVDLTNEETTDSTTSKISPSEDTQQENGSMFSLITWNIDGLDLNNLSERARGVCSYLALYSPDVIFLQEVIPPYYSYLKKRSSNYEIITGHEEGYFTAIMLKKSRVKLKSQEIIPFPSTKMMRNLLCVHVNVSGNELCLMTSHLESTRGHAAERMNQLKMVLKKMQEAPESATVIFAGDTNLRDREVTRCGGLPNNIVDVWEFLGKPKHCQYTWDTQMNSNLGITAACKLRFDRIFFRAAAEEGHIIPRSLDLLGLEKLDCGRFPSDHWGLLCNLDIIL
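Material: recombinant human TDP2; quantity: TDP2 enzyme at 120 nM final; medium: Tris-HCl pH 7.5 with MgCl2; compound: single concentration, 12.8 µM nominal, with 1% DMSO; incubation: 2 h enzyme incubation at 37 °C; signal: epi absorbance; measure: percent inhibition; benchmarks: high control without enzyme, low control DMSO plus TDP2; repeats: singlicate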
LEDGF integ inh – blockers of LEDGF/p75-dependent integrase strand transfer – biochemical, TR-FRET, high throughput, primary screen; TR-FRET IN-LEDGF/p75 DNA integration, Eu/Cy5; actives 0.64% (n = 370,000); inhibition, % at 3.7 µM; AID 743269, 2014; HIV-1 integrase (with human LEDGF/p75);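 active = inhibition above the screen-wide mean plus 3 SD, cut at about 13% in these data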;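 also: signal is the Cy5 over europium emission ratio at 671 and 618 nm; 0% = plate median of compound wells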
SIAE primary – human SIAE inhibitors, primary screen, biochemical, fluorescence polarization, FP-Rh probe, 1536-well HTS; Sialate O-acetylesterase (Homo sapiens), Q9HAT2; SIAE FP-Rh probe binding; inhibition, % at 9.66 µM; actives 0.69% (n = 370,000);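 active = inhibition above a cutoff: mean of compounds within the control limits plus 3 SD of those, cut at about 17% in these data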;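 also: 0% = plate median of compound wells and 100% = probe without SIAE protein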
PRMT1 inh conf – PRMT1 methyltransferase inhibitors, confirmation, biochemical, fluorescence polarization, triplicate | shares compounds with PRMT1 inh | recombinant His-PRMT1, activity-based probe fluorescence polarization | inhibition, % at 2.79 µM | actives 42% (n = 3,300);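 active = mean inhibition across replicates above the hit cutoff derived for the earlier primary screen, cut at about 22% in these data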
Active calls of the source: *; nt = no result given.

SMILES	PRMT1 inh	MBD2 inh	UHRF1 MBD2 ctr	TDP2 absorb	LEDGF integ inh	SIAE primary	PRMT1 inh conf
Cc1ccc(NC(=O)CC2SC(=O)NC2=O)cc1 (stereo not given)	56*	0	-9	-12	1	-4	76*
COC(=O)C[C@@H]1CC[C@H]2[C@H](COc3ccc(NC(=O)C4CCC4)cc3C(=O)N2C)O1	-3	-3	0	6	-1	3	nt
CCCOC(=O)c1ccc(NC(=O)CSC2=Nc3ccccc3C3CC=NN23)cc1 (stereo not given)	35*	3	0	-10	-4	-7	14
CCc1ccccc1NC(=O)CSc1nnc([C@@H](N)Cc2ccccc2)o1	43*	-5	-2	13	1	0	28*
CC1CCN(c2ccc(C(=O)O)cc2NS(=O)(=O)c2ccc(Cl)s2)CC1	4	3	7	4	-4	6	nt
O=C(CSc1nc2c(c(C(F)(F)F)n1)CCc1ccccc1-2)NCc1ccco1	26*	-1	1	0	6	-10	3
CC(=O)c1sc2nsc(SCCN3CCCC3)c2c1N	35*	-10	-6	-11	5	13	11
COC(=O)CNc1ccc2c(c1)OCO2	36*	-5	1	1	-1	6	5
O=C(N/N=C/c1cccnc1)c1ccc(O)cc1	-3	-7	0	-17	0	5	nt
C[C@H]1[C@H](NC(=O)c2ccc(C(F)(F)F)cc2)CC[C@@]23CCCN2C(=O)CCC[C@@H]13	53*	5	0	-9	6	1	0
CCOc1ccc(NCc2cc3cc(OC)ccc3[nH]c2=O)cc1	2	-7	-8	2	11	1	nt
COc1cccc(/C=N/Nc2nnc3c(n2)[nH]c2ccccc23)c1OC	-1	-7	-6	-12	-2	-9	nt
C1CSC2(N1)C1CC3CC(C1)CC2C3 (stereo not given)	51*	-3	7	-16	-2	-6	35*
O=C(NCCc1ccccc1F)c1cc2ccccn2n1	-6	1	0	10	0	-6	nt
Cc1cccc(-c2cccc3c4c([nH]c23)[C@@H]2C[C@H](N(C)C(=O)c3ccco3)[C@H]([C@H](C)O)C(=O)N2CC4)c1	4	-6	-3	-1	-2	7	nt
COc1cc2oc3cc(C#Cc4ccc(N)cc4)ccc3c(=O)c2cc1OC	4	2	4	-14	4	-9	nt
Cc1ccccc1C(=O)NNc1ccc(-c2csnn2)cc1	27*	2	2	0	-5	-2	7
C1=C(c2ccc(-c3ccccc3)cc2)Nc2ncnn2C1c1ccco1 (stereo not given)	39*	0	-2	7	10	-12	22*
COc1cc2c(cc1OC)C(c1ccccc1O)N(C1CC(=O)N(c3ccccc3)C1=O)CC2 (stereo not given)	83*	7	4	-2	-1	-5	19
CN(C)/C=C1\C(=O)Nc2ccccc21	2	1	4	-6	3	-2	nt
O=c1[nH]c(S)c(/C=C2\C=Nc3ccccc32)s1	48*	-11	-26	4	10	-2	31*
CN1Cc2sc(NC(=S)NC(=O)c3ccccc3)c(C#N)c2CC1(C)C	71*	21*	29*	-18	-9	9	9
COc1ccc(NC(=O)CC2SC(=O)NC2=O)cc1 (stereo not given)	53*	-4	-3	0	-1	0	66*
Cc1nnc(SCC2=C(C(=O)O)N3C(=O)C(NC(=O)c4cccc(F)c4F)C3SC2)s1 (stereo not given)	59*	9	7	-8	1	8	29*
CC(C)(C)c1ccc(-c2noc(CCC(=O)NC3CC3)n2)cc1	4	3	-2	4	-3	2	nt
SMILES	PRMT1 inh	MBD2 inh	UHRF1 MBD2 ctr	TDP2 absorb	LEDGF integ inh	SIAE primary	PRMT1 inh conf
NS(=O)(=O)c1cccc(NC(=O)CSc2nc3ccccc3c(=O)n2Cc2ccco2)c1	80*	3	1	-7	2	-1	6
CCC(C)NC(=O)CSc1nc2ccccc2c(=O)n1CCCC(=O)NCC1CCCO1 (stereo not given)	-1	-1	0	8	0	9	nt
COC(=O)[C@]12C[C@H](CC(=O)N3CCCC3)C(=O)N(Cc3ccccc3)C1=C[C@H](COCc1ccccc1)O[C@@H]2C	1	-1	2	-5	-4	1	nt
Cc1c(C(=O)N(Cc2ccc(N(C)C)cc2)CC2CCCO2)oc2ccccc12 (stereo not given)	-5	-5	0	-28	0	-1	nt
O=C(c1ccco1)N(Cc1ccccc1)Cc1ccccn1	5	2	-1	3	-3	-2	nt
N#Cc1ccccc1NC(=O)CSC1=Nc2ccccc2C2CC=NN12 (stereo not given)	25*	-5	-2	9	-2	0	56*
COc1c2ccoc2cc2oc(C)cc(=O)c12	-7	-6	-3	-13	4	-2	nt
CCc1ccc(CNCCNC(=O)c2ccco2)cc1	21*	-4	3	-13	4	-10	nt
COc1ccc2[nH]c(=O)c(CNc3ccccc3)cc2c1	25*	-6	6	-1	-4	7	1
CN1CCc2nc(SCC(=O)Nc3cccc(F)c3)c(C#N)c(-c3cccs3)c2C1	65*	1	-5	2	2	-8	23*
O=C(CCc1ccccc1)N[C@H]1[C@@H](O)CCC[C@]12C(=O)N(Cc1ccccc1)c1ccccc12	-1	4	2	-7	-4	5	nt
Nc1ccc(N2CCN(c3ccc(F)cc3)CC2)cc1	1	-8	0	-6	5	4	nt
CCCC(=O)Nc1cc(OC)c(NC(=S)Nc2cccc(C)c2)cc1OC	39*	2	-2	6	9	9	-5
Cc1nc2ccc(S(=O)(=O)NC(CC(C)C)C(=O)O)cc2s1 (stereo not given)	35*	-6	0	-6	-4	2	3
CC(=O)Nc1ccc(SCC(=O)Nc2ccc(Cl)cn2)cc1	28*	-1	-1	-5	0	5	37*
Cc1ccc(SCCC(=O)Nc2ccccc2Br)cc1	0	-1	1	0	2	-7	nt
